The subject of data set [1] is Plasmodium falciparum. In words: In vitro minimum inhibiting concentration for schizont maturation from ring stage parasite over 40 hrs. The class given is functional. A digest of the protocol:
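P. falciparum NF-54 kept in RPMI-1640 with 25 mM HEPES and 1% D-glucose. Rieckmann microassay: compound at […] in duplicate wells with parasitized cells, 37 °C in a candle jar for 36–40 h. Giemsa-stained smears were read by microscopy for ring-to-trophozoite/schizont maturation. MIC taken as the concentration that blocks complete maturation to schizonts.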

The nature of data set [2]: Partition coefficient (logP). The class given is physicochemical. The following applies: octanol/water.
Data set [3] is described as follows: In vitro PKa value was determined. It counts as physicochemical.

Converted amounts (≈) assume the structure as drawn.

As a reminder, the MIC is the lowest concentration found to suppress growth. Lower therefore signals inhibition by little substance. The logP is the decadic logarithm of the partition coefficient of the neutral form, usually between octanol and water. Higher therefore signals a more lipophilic compound. The term pKa denotes the pH at which an ionisable group is half protonated. In data set [1], `CCN(CC)c1nc(Nc2ccc([N+](=O)[O-])cc2)nc(N(CC)CC)n1` registered an MIC of 10 µg/mL (≈ 27.8 µM). Besides, in data set [2], the logP amounted to 2.06. In addition, in data set [3], the pKa was determined as 3.05.

Consider `O=[N+]([O-])c1ccc(Nc2nc(N3CCCCC3)nc(N3CCCCC3)n2)cc1`, for which inhibition of growth in data set [1] (MIC) required 50 µg/mL (≈ 130 µM). Moreover, the logP in data set [2] was determined as 2.54. This compound gave a pKa in data set [3] of 3.95.

The compound `O=[N+]([O-])c1ccc(Nc2nc(N3CCCC3)nc(N3CCCC3)n2)cc1` returned a minimum inhibitory concentration (MIC) in data set [1] of 50 µg/mL (≈ 141 µM). This compound returned a logP in data set [2] of 2.46. Further, the pKa in data set [3] was found to be 3.62.

Turning to `O=[N+]([O-])c1ccc(Nc2nc(NCCO)nc(NCCO)n2)cc1`, the minimum inhibitory concentration (MIC) in data set [1] stood at 50 µg/mL (≈ 149 µM). Further, the logP in data set [2] was -0.56. Further, the pKa in data set [3] came to 2.86.

`O=[N+]([O-])c1ccc(Nc2nc(N3CCN(Cc4ccccc4)CC3)nc(N3CCN(Cc4ccccc4)CC3)n2)cc1` had an MIC in data set [1] of 2 µg/mL (≈ 3.54 µM). In data set [2], the logP came to 0.92. This compound also showed a pKa in data set [3] of 2.12.

In turn, `CC1(C)N=C(N)N=C(N)N1c1ccc(Cl)cc1` [CYCLOGUANIL] came in with a minimum inhibitory concentration (MIC) in data set [1] of 64 µg/mL (≈ 254 µM). This compound also displayed a logP in data set [2] of 2.94. Moreover, the pKa in data set [3] came to 3.82.

`O=[N+]([O-])c1ccc(Nc2nc(N3CCOCC3)nc(N3CCOCC3)n2)cc1` yielded an MIC in data set [1] of 10 µg/mL (≈ 25.8 µM). In data set [2], this compound came in with a logP of -0.06. In data set [3], this compound gave a pKa of 2.98.

In data set [1], `CCCCNc1nc(NCCCC)nc(Nc2ccc([N+](=O)[O-])cc2)n1` returned a minimal inhibitory concentration (MIC) of 2 µg/mL (≈ 5.56 µM). In data set [2], the logP stood at 0.396. Also, in data set [3], the pKa was 2.32.

On to `O=[N+]([O-])c1ccc(Nc2nc(NC3CCCCC3)nc(NC3CCCCC3)n2)cc1`, for which the minimal inhibitory concentration (MIC) in data set [1] was found to be 1 µg/mL (≈ 2.43 µM). The compound also returned a logP in data set [2] of 0.356. For the same compound, the pKa in data set [3] came to 2.58.

Compound `O=[N+]([O-])c1ccc(Nc2nc(Nc3cccc(F)c3)nc(Nc3cccc(F)c3)n2)cc1` registered an MIC in data set [1] of 10 µg/mL (≈ 23 µM). Moreover, in data set [2], the logP worked out at 1.94. This compound returned a pKa in data set [3] of 3.13.

The compound `O=[N+]([O-])c1ccc(Nc2nc(NC3CCCCCC3)nc(NC3CCCCCC3)n2)cc1` registered an MIC in data set [1] of 2 µg/mL (≈ 4.55 µM). For the same compound, in data set [2], the logP turned out to be 0.372. The same compound showed a pKa in data set [3] of 2.64.

As to `O=[N+]([O-])c1ccc(Nc2nc(NCc3ccccc3)nc(NCc3ccccc3)n2)cc1`, in data set [1], 10 µg/mL (≈ 23.4 µM) was the least that counted as inhibitory (MIC). Moreover, the logP in data set [2] is 1.68. The same compound showed a pKa in data set [3] of 2.88.

In data set [1], `O=[N+]([O-])c1ccc(Nc2nc(N3CCc4cccnc4C3)nc(N3CCc4cccnc4C3)n2)cc1` gave a minimum inhibitory concentration (MIC) of 10 µg/mL (≈ 20.8 µM). For the same compound, the logP in data set [2] turned out to be 1.64. Further, the pKa in data set [3] turned out to be 2.94.

`O=[N+]([O-])c1ccc(Nc2nc(N3CCN(c4ccccc4)CC3)nc(N3CCN(c4ccccc4)CC3)n2)cc1`: the MIC in data set [1] was determined as 10 µg/mL (≈ 18.6 µM). The compound also showed a logP in data set [2] of 1.64. Besides, in data set [3], the pKa worked out at 2.86.

In data set [1], `CN1CCN(c2nc(Nc3ccc([N+](=O)[O-])cc3)nc(N3CCN(C)CC3)n2)CC1` showed an MIC of 1 µg/mL (≈ 2.42 µM). This compound also returned a logP in data set [2] of 0.228. The same compound came in with a pKa in data set [3] of 1.88.

On to `O=[N+]([O-])c1ccc(Nc2nc(NCCCn3ccnc3)nc(NCCCn3ccnc3)n2)cc1`, for which it took 1 µg/mL (≈ 2.16 µM) to inhibit growth in data set [1] (MIC). Also, the logP in data set [2] amounted to 0.345. The same compound returned a pKa in data set [3] of 1.96.

Compound `CC(C)(C)Nc1nc(Nc2ccc([N+](=O)[O-])cc2)nc(NC(C)(C)C)n1` yielded an MIC in data set [1] of 50 µg/mL (≈ 139 µM). Further, in data set [2], the lipophilicity (logP) was 2.84. Besides, the pKa in data set [3] amounted to 3.68.
